Measurements published in ChEMBL document CHEMBL1921710, “Anti-staphylococcal activity and β-lactam resistance attenuating capacity of structural analogues of (-)-epicatechin gallate” (2011).
Values after ≈ are worked out from the molar mass of the structure shown. Active and inactive are the calls of the source. No cut-off for these calls is given here.

Legend:
[1] = test system: Staphylococcus aureus; assay: Antistaphylococcal activity against epidemic Staphylococcus aureus isolate 16 by CLSI broth microplate assay; format: functional
How it was run: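 MIC against MRSA clinical isolate EMRSA-16, measured by CLSI broth microplate dilution. Compounds were dissolved in 60% v/v EtOH, then diluted into broth.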

[2] = test system: Staphylococcus aureus; assay: Potentiation of oxacillin-induced antistaphylococcal activity against epidemic Staphylococcus aureus isolate 16 at 12.5 ug/mL by CLSI broth microplate assay; format: functional, organism-based
How it was run: (§1)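 Oxacillin MIC against EMRSA-16 with the analogue held at a fixed concentration. Run in 96-well trays with about 10^4 CFU in 100 μl Mueller–Hinton broth containing 2% w/v NaCl. Compounds were dissolved in 60% v/v EtOH before dilution into broth.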

[3] = test system: Staphylococcus aureus; assay: Potentiation of oxacillin-induced antistaphylococcal activity against epidemic Staphylococcus aureus isolate 16 at 6.25 ug/mL by CLSI broth microplate assay; format: functional, organism-based; how it was run: as §1

SMILES	MIC [1]	Activity [2]	Activity [3]
O=C(O[C@@H]1Cc2c(O)cc(O)cc2O[C@@H]1c1cc(O)cc(O)c1)c1cc(O)c(O)c(O)c1	128 µg/mL (≈ 289 µM)	Active	
O=C(N[C@@H]1Cc2c(O)cc(O)cc2O[C@@H]1c1ccc(O)c(O)c1)c1cc(O)c(O)c(O)c1		Active	
O=C(O[C@@H]1Cc2c(O)cc(O)cc2O[C@@H]1c1ccccc1)c1cc(O)c(O)c(O)c1	64 µg/mL (≈ 156 µM)	Active	Active
Cc1onc(-c2ccccc2)c1C(=O)N[C@@H]1C(=O)N2[C@@H]1SC(C)(C)[C@@H]2C(=O)O [OXACILLIN]	512 µg/mL (≈ 1280 µM)		
O=C(O[C@@H]1Cc2c(O)cc(O)cc2O[C@@H]1c1ccc(O)c(O)c1)c1cc(O)c(O)c(O)c1 [EPICATECHIN GALLATE]	128 µg/mL (≈ 289 µM)	Active	
O=C(O[C@@H]1Cc2c(O)cc(O)cc2O[C@@H]1c1cccc(O)c1)c1cc(O)c(O)c(O)c1	128 µg/mL (≈ 300 µM)	Active	
O=C(O[C@@H]1Cc2ccccc2O[C@@H]1c1ccccc1)c1cc(O)c(O)c(O)c1	16 µg/mL (≈ 42.3 µM)	Active	Active
O=C(O[C@@H]1Cc2ccccc2O[C@H]1c1ccccc1)c1cc(O)c(O)c(O)c1	16 µg/mL (≈ 42.3 µM)	Active	Active
